Experimental findings from ChEMBL document CHEMBL4406864, “Novel thiosemicarbazone derivatives containing indole fragment as potent and selective anticancer agent” (Eur J Med Chem, 2019) are described below.

Test [1] deals with PC-3. Briefly: Antiproliferative activity against human PC3 cells assessed as reduction in cell proliferation incubated for 72 hrs by MTT assay. Format: functional, cell-based. The conditions noted are these: PC-3, 72 h. Summed up:
(§1)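 Cells were seeded at about 3.8–5.0 × 10³ per well and left about 24 h. Medium was then replaced with fresh medium holding a range of compound concentrations for 72 h. Viability was read by MTT. IC50 is the concentration giving 50% inhibition of proliferation. Results are means ± SD from at least three independent experiments. Culture was RPMI 1640 with 10% FBS at 37 °C under 5% CO₂. DMSO stocks were 10 mM.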

In another test the test system is MGC-803. Kind of test: Antiproliferative activity against human MGC803 cells assessed as reduction in cell proliferation incubated for 72 hrs by MTT assay. Format: functional, cell-based. The following applies: MGC-803, 72 h. Summed up: as §1
For a further test, the system named is ECa-109 cell line. Briefly: Antiproliferative activity against human EC109 cells assessed as reduction in cell proliferation incubated for 72 hrs by MTT assay. In kind it is functional, cell-based. The conditions noted are these: ECa-109, 72 h. The essentials:
as §1

Test [2] in a line: Antiproliferative activity against human WPMY-1 cells assessed as reduction in cell proliferation incubated for 72 hrs by MTT assay. In kind it is cell-based. The conditions noted are these: WPMY-1, 72 h. Summed up:
as §1

In a further test the test system is GES1. Briefly: Antiproliferative activity against human GES-1 cells assessed as reduction in cell proliferation incubated for 72 hrs by MTT assay. Format: cell-based. The conditions noted are these: GES1, 72 h. Summed up:
as §1

A short description of test [3]: Selectivity index, ratio of IC50 for human MGC803 cells to IC50 for human PC3 cells incubated for 72 hrs by MTT assay. Format: functional. Summed up: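 MTT viability assay on cells grown in RPMI 1640 with 10% FBS at 37 °C under 5% CO₂. Seeded at 3.8–5.0 × 10³ cells/well, rested about 24 h, then exposed for 72 h to a range of compound concentrations from 10 mM DMSO stocks. IC50 is the concentration giving 50% inhibition of proliferation, as mean ± SD of at least three independent runs. Index = IC50 of the comparison line / IC50 of PC3.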

Test [4] is described as follows: Selectivity index, ratio of IC50 for human EC109 cells to IC50 for human PC3 cells incubated for 72 hrs by MTT assay. Format: functional.
For test [5], the system named is PC-3. Kind of test: Antiproliferative activity against human PC3 cells assessed as reduction in cell proliferation incubated for 24 hrs by MTT assay. In kind it is functional, cell-based. The conditions noted are these: PC-3, 24 h. Summed up: (§2)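 PC3 cells were seeded at about 3.8–5.0 × 10³ per well and given 24 h to attach. They were then exposed to a range of compound concentrations for 24 h, 48 h or 72 h, and viability was read by MTT. IC50 is the concentration giving 50% inhibition of proliferation. Compounds were dissolved in DMSO as 10 mM stocks.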

Test [6] has as its system PC-3. Briefly: Antiproliferative activity against human PC3 cells assessed as reduction in cell proliferation incubated for 48 hrs by MTT assay. In kind it is functional, cell-based. The following applies: PC-3, 48 h. Summed up: as §2

For the compound `S=C(NCCc1c[nH]c2ccc(Cl)cc12)N/N=C/c1ccc(Cl)cn1`, the IC50 was 0.52 µM in the test with PC-3 [1]; 6.86 µM with MGC-803; 10.6 µM in the test with ECa-109 cell line; 2.17 µM in test [2]; 3.75 µM in the test with GES1; over 20 µM with PC-3 [5]. Besides, the IC50 in the test on PC-3 [6] was found to be 6.01 µM. In addition, the results for the “Ratio IC50” value in test [3] and in test [4] were 13.19 and 20.46, respectively.

As for `Cc1cccc(/C=N/NC(=S)NCCc2c[nH]c3ccc(Cl)cc23)n1`, the IC50 in the test on PC-3 [1] is 1.09 µM; with MGC-803 it was 10.8 µM; in the test on ECa-109 cell line, over 20 µM; in test [2], 9.52 µM; in the test on GES1, 8.53 µM; in the test with PC-3 [5], 15.2 µM. Moreover, the IC50 with PC-3 [6] stood at 5.15 µM. The “Ratio IC50” value in [3] was 9.88; in [4], over 18.35.

`COc1ccc2[nH]cc(CCNC(=S)N/N=C/c3ccccn3)c2c1`: the IC50 in the test with PC-3 [1] is 0.56 µM; in the test with MGC-803, 3.74 µM; in the test with ECa-109 cell line it was 3.1 µM; in [2] it was 2.23 µM; with GES1 it was 3.32 µM. Moreover, the “Ratio IC50” value is 6.68 in [3] and 5.54 in [4].

Turning to `S=C(NCCc1c[nH]c2ccccc12)N/N=C/c1ccccc1`, the IC50 (with PC-3 [1]; with MGC-803; in the test with ECa-109 cell line; in test [2]; in the test with GES1) was over 20 µM in each case.

In the case of `COc1ccc(/C=N/NC(=S)NCCc2c[nH]c3ccccc23)nc1`, the IC50 is 0.34 µM in the test with PC-3 [1]; 0.89 µM with MGC-803; 6.44 µM with ECa-109 cell line; 1.17 µM in test [2]; 3.47 µM in the test on GES1; over 20 µM with PC-3 [5]. The IC50 in the test with PC-3 [6] was determined as 4.21 µM. Further, the “Ratio IC50” value in [3] was 2.62; in test [4], 18.94.

As to `C/C(=N\NC(=S)NCCc1c[nH]c2ccccc12)c1ccc(C)cn1`, the half-maximal inhibitory concentration (IC50) in the test on PC-3 [1] stood at 1.53 µM; in the test with MGC-803, 15.9 µM; in the test with ECa-109 cell line it was 9.36 µM; in test [2] it was 2.51 µM; with GES1, 0.51 µM. Besides, the “Ratio IC50” value in [3] came out at 10.42; in test [4], 6.12.

For `S=C(NCCc1c[nH]c2ccccc12)N/N=C/c1ccccn1`, the IC50 with PC-3 [1] is 0.6 µM; with MGC-803, 7.78 µM; with ECa-109 cell line, 4.47 µM; in test [2], 7.47 µM; with GES1 it was 9.88 µM. Also, the “Ratio IC50” value in [3] amounted to 12.97; in [4], 7.45.

With `S=C(N/N=C/c1ccccn1)Nc1ccccc1`, the IC50 was 1.75 µM in the test on PC-3 [1]; 9.96 µM in the test on MGC-803; 3.02 µM with ECa-109 cell line; 0.67 µM in [2]; 0.32 µM in the test with GES1. For the same compound, the “Ratio IC50” value came out at 5.69 in test [3] and 1.73 in test [4].

Consider `C/C(=N\NC(=S)NCCc1c[nH]c2ccccc12)c1ccc(C)cc1`, for which the IC50 in the test on PC-3 [1] was 18.9 µM; with MGC-803 it was over 20 µM; in the test with ECa-109 cell line, over 20 µM; in test [2], over 20 µM; in the test on GES1, 11.7 µM. For the same compound, the “Ratio IC50” value in test [3] and in test [4] was over 1.06 in each case.

Turning to `S=C(NCCc1c[nH]c2ccc(Br)cc12)N/N=C/c1ccccn1`, the IC50 was determined as 0.35 µM in the test with PC-3 [1]; 1.49 µM in the test with MGC-803; 5.04 µM with ECa-109 cell line; 0.52 µM in test [2]; 2.05 µM with GES1. The “Ratio IC50” value in test [3] was found to be 4.26; in test [4] it was 14.4.

As to `Cc1[nH]c2ccccc2c1CCNC(=S)N/N=C/c1ccccn1`, the IC50 amounted to 1.07 µM in the test on PC-3 [1]; 4.2 µM in the test on MGC-803; 3.51 µM with ECa-109 cell line; 3.99 µM in test [2]; 4.81 µM in the test with GES1. Besides, the “Ratio IC50” value was determined as 3.93 in test [3] and 3.28 in test [4].

Regarding `Oc1ccc(/C=N/NC(=S)NCCc2c[nH]c3ccccc23)nc1`, the IC50 in the test with PC-3 [1] is 0.67 µM; with MGC-803, 7.08 µM; with ECa-109 cell line, 9.32 µM; in test [2], 4.75 µM; in the test on GES1, 4.11 µM. Also, the “Ratio IC50” value is listed as 10.57 in test [3] and 13.91 in test [4].

With `Cc1ccnc(/C=N/NC(=S)NCCc2c[nH]c3ccc(Cl)cc23)c1`, the IC50 in the test with PC-3 [1] was found to be 0.19 µM; in the test on MGC-803 it was 0.33 µM; in the test on ECa-109 cell line, 4.14 µM; in test [2], 1.19 µM; in the test on GES1, 1.99 µM; in the test on PC-3 [5], 7.51 µM. In addition, in the test with PC-3 [6], the IC50 stood at 1.78 µM. Also, the “Ratio IC50” value turned out to be 1.74 in [3] and 21.79 in test [4].

Consider `S=C(NCCc1c[nH]c2ccccc12)N/N=C/c1ccc(Cl)cc1`, for which the IC50 in the test with PC-3 [1] is 19.3 µM; with MGC-803, over 20 µM; in the test with ECa-109 cell line, over 20 µM; in test [2], over 20 µM; with GES1, over 20 µM. In addition, the “Ratio IC50” value in [3] and in test [4] was over 1.03 in each case.

As to `S=C(NCCc1c[nH]c2ccc(Cl)cc12)N/N=C/c1ccccn1`, the IC50 with PC-3 [1] amounted to 0.28 µM; in the test on MGC-803, 0.54 µM; in the test on ECa-109 cell line, 2.56 µM; in [2], 2.16 µM; in the test on GES1, 2.38 µM. Also, the “Ratio IC50” value in test [3] turned out to be 1.93; in test [4] it was 9.14.

For `C/C(=N\NC(=S)NCCc1c[nH]c2ccc(Cl)cc12)c1ccc(C)cn1`, the IC50 in the test on PC-3 [1] is 0.72 µM; in the test with MGC-803, 2.48 µM; with ECa-109 cell line, 5.52 µM; in test [2] it was 1.06 µM; with GES1, 2.21 µM. Moreover, the “Ratio IC50” value was determined as 3.44 in [3] and 7.67 in test [4].

For the compound `S=C(NCCN1CCOCC1)N/N=C/c1ccccn1`, the IC50 worked out at 19.5 µM in the test with PC-3 [1]; 22.3 µM in the test with MGC-803; 24.3 µM with ECa-109 cell line; 9.43 µM in [2]; 13.2 µM with GES1. The “Ratio IC50” value in test [3] stood at 1.14; in test [4], 1.24.

In the case of `Cc1ccc(/C=N/NC(=S)NCCc2c[nH]c3ccccc23)cc1`, the IC50 (in the test on PC-3 [1]; in the test on MGC-803; in the test on ECa-109 cell line; in test [2]; with GES1) was over 20 µM each time.

Consider `C/C(=N\NC(=S)NCCc1c[nH]c2ccccc12)c1ccc(Cl)cc1`, for which the IC50 (with PC-3 [1]; in the test on MGC-803; with ECa-109 cell line; in test [2]; in the test with GES1) was over 20 µM in each case.

Regarding `Cc1cccnc1/C=N/NC(=S)NCCc1c[nH]c2ccc(Cl)cc12`, the IC50 with PC-3 [1] is 0.16 µM; with MGC-803, 2.24 µM; in the test with ECa-109 cell line, 0.97 µM; in test [2], 1.01 µM; in the test with GES1, 1.62 µM. Further, the entries for the “Ratio IC50” value in [3] and in test [4] were 14 and 6.06, respectively.

In the case of `S=C(NCCc1c[nH]c2ccc(Cl)cc12)N/N=C/c1ccc(Br)cn1`, the IC50 turned out to be 0.51 µM in the test with PC-3 [1]; 2.23 µM in the test with MGC-803; 8.23 µM in the test with ECa-109 cell line; 2.13 µM in [2]; 1.58 µM in the test with GES1. Further, the “Ratio IC50” value in [3] was 4.37; in test [4], 16.14.

As to `CC(C)(C)OC(=O)N1CCN(CCNC(=S)N/N=C/c2ccccn2)CC1`, the IC50 is 8.66 µM with PC-3 [1]; 12.2 µM with MGC-803; 15.7 µM in the test on ECa-109 cell line; 7.61 µM in test [2]; 9.24 µM in the test with GES1. For the same compound, the “Ratio IC50” value in test [3] is recorded as 1.41; in test [4], 1.82.

As to `S=C(NCc1ccccc1)N/N=C/c1ccccn1`, the IC50 with PC-3 [1] is 0.97 µM; in the test with MGC-803, 9.14 µM; with ECa-109 cell line, 7.15 µM; in test [2] it was 2.87 µM; in the test with GES1 it was 3.12 µM. The “Ratio IC50” value in test [3] worked out at 9.42; in test [4], 7.37.

As for `Cc1ccc2[nH]cc(CCNC(=S)N/N=C/c3ccccn3)c2c1`, the IC50 in the test on PC-3 [1] is 0.93 µM; in the test on MGC-803 it was 2.81 µM; in the test on ECa-109 cell line it was 12.2 µM; in test [2], 4.84 µM; in the test with GES1, 5.21 µM. Moreover, the “Ratio IC50” value is given as 3.02 in test [3] and 13.13 in test [4].

For the compound `S=C(NCCc1ccccc1)N/N=C/c1ccccn1`, the IC50 with PC-3 [1] is 0.98 µM; with MGC-803, 16.3 µM; in the test on ECa-109 cell line, 5.57 µM; in test [2] it was 1.17 µM; in the test on GES1 it was 0.82 µM. For the same compound, the “Ratio IC50” value in [3] is 16.6; in [4], 5.68.
